Bioassay records: PubChem, The Scripps Research Institute Molecular Screening Center
STAT3 inh = inhibitors of IL-6 induced STAT3 signaling; AID 862; U3A cells, IL-6 STAT3-luciferase reporter, luminescence; host cell line lacks STAT1; 190,000 tested, 0.89% active; inhibition, % at 5.5 µM;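 active means inhibition above the mean inhibition across all screened compounds plus 3 SD, cut at about 44% in these data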;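 further: 0% = DMSO only wells and 100% = 100 µM nifuroxazide control wells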
PERK inh = inhibitors of human PERK kinase | 220,000 tested, 0.17% active | AID 1416 | inhibition, % at 5.6 µM | Q9NZJ5 | CHO PERK-DD fusion, SEAP luminescence translation reporter;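 active means inhibition above the mean inhibition of all tested compounds plus 3 SD, set separately per screening campaign, cut at about 2.9% in these data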;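 further: PERK kinase domain activated by AP20187 dimerizer at 100 nM; 0% = DMSO with dimerizer and 100% = rapamycin at 8.4 µM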
STAT1 inh = STAT1 signaling inhibition; NIH 3T3 STAT1-luciferase reporter, IFN-gamma, luminescence; inhibition, % at 5.5 µM; 200,000 tested, 0.35% active;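 active means inhibition above a set limit, the mean inhibition across all tested compounds plus 3 SD, cut at about 34% in these data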;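 further: 0% = IFN-gamma with DMSO and 100% = IFN-gamma with 300 µM nifuroxazide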
STAT3 act = increases IL-6 driven STAT3 reporter signal. U3A cells, IL-6 STAT3-luciferase reporter, luminescence; 100% = signal with IL-6 EC80 alone. activation (% of control), % at 5.6 µM. 190,000 tested, 0.91% active;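 active means activation above the screen-wide mean of compound activation plus 3 SD, cut at about 130% in these data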;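 further: 0% = background luminescence of wells with medium and substrate only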
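Material: STAT3-luciferase reporter U3A cells. Controls: IL-6-treated wells, 100% activation. Read-out: % activation versus median of IL-6-stimulated wells. Probe or stimulus: IL-6 stimulus at 33 ng/mL final. Timing: compound 1 h, then IL-6 6 h at 37 °C. Signal: reporter luminescence signal.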
The depositor's hits bear a star. The list is not random: actives were taken first. Their share in the collection is about 1.8%.

What do the screens show for `Cn1c2ccccc2c(=O)c2c(=O)n(C3CCCCC3)c(-c3cccs3)nc21`?
STAT3 inh: 9; PERK inh: -1; STAT1 inh: -4; STAT3 act: 97

What do the screens show for `O=c1cc2oc3cc(O)c(O)cc3c(-c3ccccc3O)c-2cc1O`?
PERK inh: 3.1*

How did O=C1NCC(COc2cccc3ccccc23)O1 (stereo not given) do in these assays?
STAT3 inh: 5; PERK inh: 3.1*; STAT1 inh: -6; STAT3 act: 100

What do the screens show for `CSCCC1C(C#N)=C(N)Oc2n[nH]c(-c3cccs3)c21` (stereo not given)?
STAT3 inh: 4; PERK inh: 3.1*; STAT1 inh: -6; STAT3 act: 101

What do the screens show for `Cc1ccc(N=Nc2c(O)c3ccccc3[nH]c2=O)c(S(=O)(=O)N(C)C)c1`?
PERK inh: 3.3*

What do the screens show for `COc1ccc(NC(=O)CN2C(=O)C(c3ccccc3)=NC23CCCCCC3)cc1`?
STAT3 inh: -8; PERK inh: 0; STAT1 inh: 7; STAT3 act: 106

Results for COc1ccc(C2=Nn3c([n+](C)c4ccccc43)SC2)cc1 ?
STAT3 inh: 37; PERK inh: -1; STAT1 inh: 35*; STAT3 act: 70

Results for CCOC(=O)C1=NN(c2ccccc2)C(=O)C1 ?
PERK inh: 2.9*

What do the screens show for `COc1ccccc1N1C(=O)C2CCC(c3ccccc3)CC2C1=O` (stereo not given)?
STAT3 inh: 10; PERK inh: 0; STAT1 inh: 6; STAT3 act: 90

Results for O=C(/C=C/Nc1ccc(F)cc1F)c1ccco1 ?
STAT3 inh: 84*; PERK inh: 0; STAT1 inh: 77*; STAT3 act: 30

How did C=CCn1c(C)cc(C2=NNC(=Nc3ccc(C)cc3)SC2)c1C do in these assays?
STAT3 inh: -1; PERK inh: 1; STAT1 inh: -24; STAT3 act: 107

Results for C=CCNc1nc(-c2sc(NC(=O)CC)nc2C)cs1 ?
STAT3 inh: -37; PERK inh: 0; STAT1 inh: -28; STAT3 act: 135*

What do the screens show for `CCc1nnc(NC(=O)c2c(C)nn(-c3ccccc3)c2Cl)s1`?
STAT3 inh: 28; PERK inh: -1; STAT1 inh: -3; STAT3 act: 80

Results for CN(C(=O)c1c(Br)cnn1C)C12CC3CC(CC(C3)C1)C2 ?
STAT3 inh: -3; PERK inh: -1; STAT1 inh: -7; STAT3 act: 106

Results for CC(C)N(CC(=O)Nc1ccc(Cl)cc1C(F)(F)F)C(=O)CCl ?
STAT3 inh: 65*; PERK inh: 0; STAT1 inh: 46*; STAT3 act: 49

Results for CCOC(=O)C1(Cc2ccc(OC)cc2)CCN(C(=O)CCn2cccn2)CC1 ?
PERK inh: -2

How did Cc1ccc(CSc2nc3ccncc3[nH]2)cc1 do in these assays?
STAT3 inh: 100*; PERK inh: 1; STAT1 inh: 72*; STAT3 act: 21

How did COC(=O)C(C)Sc1nc2c([nH]c3ccccc32)c(=O)n1C (stereo not given) do in these assays?
STAT3 inh: -32; PERK inh: 0; STAT1 inh: 7; STAT3 act: 133*

How did COc1ccc(OCc2nc(-c3ccc(F)c(F)c3)cs2)cc1 do in these assays?
PERK inh: 3.3*

Results for O=C1C(Nc2ccc(O)cc2)=C/C(=N/S(=O)(=O)c2cccs2)c2ccccc21 ?
STAT3 inh: 86*; PERK inh: -2; STAT1 inh: 90*; STAT3 act: 26

Results for Cc1ccc(C(=O)Nc2nc3ccccc3n2CCN2CCCC2)cc1 ?
STAT3 inh: -61; PERK inh: -1; STAT1 inh: -45; STAT3 act: 157*

What do the screens show for `O=C(c1cc2ccccc2[nH]1)N1CCOCC1`?
STAT3 inh: -39; PERK inh: 0; STAT1 inh: 2; STAT3 act: 135*

Results for O=[n+]1c2c(n([O-])c3c1CCC3)CCCC2 ?
STAT3 inh: -36; PERK inh: 1; STAT1 inh: -1; STAT3 act: 136*

How did CC1CCCC(C)N1C(=O)COc1ccc(C(=O)Nc2ccccc2N2CCOCC2)cc1 (stereo not given) do in these assays?
STAT3 inh: 2; PERK inh: 0; STAT1 inh: -1; STAT3 act: 100
